Data from ChEMBL document CHEMBL2331363, “Synthesis of a 2,4,6-trisubstituted 5-cyano-pyrimidine library and evaluation of its immunosuppressive activity in a Mixed Lymphocyte Reaction assay” (Bioorg Med Chem, 2013).
pIC50: −log10 of the molar value.

Columns and labels:
[1] = Immunosuppressive activity in human RPMI1788 cells cocultured with human PBMC assessed as inhibition of [3H]thymidine incorporation incubated for 6 days prior to [3H]thymidine addition measured after 18 hrs by liquid scintillation counting; assay type: functional, cell-based; conditions: RPMI-1788
Method in brief: (§1)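 Effector PBMCs from heparinized healthy-donor blood were isolated over Lymphoprep and held at 1.2 × 10⁶ cells/mL in RPMI-1640 with 10% heat-inactivated FCS. Mitomycin-treated stimulator cells were at 0.45 × 10⁶ cells/mL. Cells were mixed with diluted compound and cultured at 37 °C, 5% CO₂. (methyl-³H)thymidine was added for the final 18 h, and filter-harvested cpm were counted by scintillation. Compounds were screened at one concentration, then dose-response IC₅₀ was determined. Values are means of two independent experiments.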

[2] = Immunosuppressive activity in human RPMI1788 cells cocultured with human PBMC assessed as inhibition of [3H]thymidine incorporation at 10 uM incubated for 6 days prior to [3H]thymidine addition measured after 18 hrs by liquid scintillation counting; assay type: functional; conditions: RPMI-1788; method in brief: as §1
[3] = Growth inhibition of human Jurkat T cells at 10 uM after 48 hrs by WST1 assay; assay type: cell-based
Method in brief: (§2)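 Jurkat T cells were seeded at 5.10⁴ cells per well and exposed to serial compound dilutions for 48 h at 37 °C and 5% CO₂. Part of the medium was removed, WST-1 tetrazolium salt was added, and cells were incubated further. Absorbance was read at 450 nm. Results are % cytotoxicity at each concentration, with CC₅₀ calculated.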

[4] = Cytotoxicity against human Jurkat T cells after 48 hrs by WST1 assay; assay type: cell-based; method in brief: as §2

pIC50 [1]	Compound	inhibition at 10 µM [2]	inhibition at 48 h, 10 µM [3]	CC50 at 48 h [4]
< 5.00	N#Cc1c(NC2CCCCC2)nc(Nc2ccc(Cl)cc2)nc1-c1ccc(Cl)cc1	1%	–	–
< 5.00	Cn1c(SCc2ccccc2)nc(-c2ccc(Cl)cc2)c(C#N)c1=O	0%	–	–
< 5.00	COc1ccc(-c2nc(SCc3ccccc3)nc(N3CCC(c4ccccc4)CC3)c2C#N)cc1	31%	–	–
5.24	CC(C)Nc1nc(Nc2ccc(Cl)cc2)nc(-c2ccccc2)c1C#N	72%	–	–
< 5.00	CCOc1nc(Nc2ccc(Cl)cc2)nc(-c2ccccc2)c1C#N	38%	–	–
5.68	COc1ccc(-c2nc(SCc3ccccc3)nc(N3CCC(C(=O)c4ccccc4)CC3)c2C#N)cc1	63%	2%	> 10 µM
< 5.00	COc1ccc(-c2nc(SCc3ccccc3)nc(N3CCSCC3)c2C#N)cc1	13%	–	–
< 5.00	Cc1ccc(Nc2nc(-c3ccc(Cl)cc3)c(C#N)c(N3CCCCC3)n2)cc1	0%	–	–
< 5.00	N#Cc1c(-c2ccc(Cl)cc2)nc(SCc2ccccc2)nc1N1CCCC(C(N)=O)C1 (stereo unspecified)	64%	–	–
< 5.00	CCOc1nc(SCc2ccccc2)nc(-c2cccc(Cl)c2)c1C#N	10%	–	–
< 5.00	N#Cc1c(OCc2ccccc2)nc(Nc2ccc(Cl)cc2)nc1-c1ccc(Cl)cc1	26%	–	–
< 5.00	N#Cc1c(-c2ccc(Cl)cc2)nc(Nc2ccccc2)[nH]c1=O	8%	–	–
5.26	N#Cc1c(-c2cccc(Cl)c2)nc(SCc2ccccc2)nc1N1CCOCC1	80%	15%	> 10 µM
5.37	Cc1ccc(Nc2nc(-c3ccccc3)c(C#N)c(N3CCCCC3)n2)cc1	88%	10%	> 10 µM
5.19	N#Cc1c(NC2CCCCC2)nc(SCc2ccccc2)nc1-c1ccc(Cl)cc1	56%	0%	> 10 µM
5.31	COc1ccc(-c2nc(SC)nc(N3CCOCC3)c2C#N)cc1	80%	6%	> 10 µM
< 5.00	N#Cc1c(-c2ccc(Cl)cc2)nc(SCc2ccccc2)nc1N1CCC(Cc2ccccc2)CC1	17%	–	–
5.47	C=CCSc1nc(-c2ccc(OC)cc2)c(C#N)c(N2CCOCC2)n1	82%	5%	> 10 µM
< 5.00	COc1ccc(-c2nc(Nc3ccc(Cl)cc3)[nH]c(=O)c2C#N)cc1	0%	–	–

pIC50 [1]	Compound	inhibition at 10 µM [2]	inhibition at 48 h, 10 µM [3]	CC50 at 48 h [4]
5.08	N#Cc1c(-c2ccc(Cl)cc2)nc(SCc2ccccc2)nc1N1CCOCC1	63%	5%	> 10 µM
< 5.00	CCc1cccc(Nc2nc(-c3ccc(Cl)cc3)c(C#N)c(=O)[nH]2)c1	33%	–	–
< 5.00	CCOc1nc(Nc2ccc(Cl)cc2)nc(-c2ccc(Cl)cc2)c1C#N	0%	–	–
< 5.00	CCOc1nc(SCc2ccccc2)nc(-c2ccc(OC)cc2)c1C#N	46%	–	–
< 5.00	CC(C)Nc1nc(SCc2ccccc2)nc(-c2ccc(Cl)cc2)c1C#N	48%	–	–
< 5.00	N#Cc1c(-c2ccccc2)nc(Nc2ccc(Cl)cc2)[nH]c1=O	0%	–	–
< 5.00	COc1ccc(-c2nc(SCc3ccccc3)n(C)c(=O)c2C#N)cc1	5%	–	–
< 5.00	COc1ccc(-c2nc(SCc3ccccc3)nc(N3CCC(C)CC3)c2C#N)cc1	35%	–	–
< 5.00	CC(C)Nc1nc(Nc2ccc(Cl)cc2)nc(-c2ccc(Cl)cc2)c1C#N	0%	–	–
< 5.00	CCCn1c(SCc2ccccc2)nc(-c2cccc(Cl)c2)c(C#N)c1=O	9%	–	–
5.30	COc1ccc(-c2nc(SCc3ccccc3)nc(NCc3cccs3)c2C#N)cc1	65%	13%	> 10 µM
< 5.00	N#Cc1c(-c2ccc(Cl)cc2)nc(Nc2ccc(Cl)cc2)[nH]c1=O	18%	–	–
5.01	N#Cc1c(-c2ccc(Cl)cc2)nc(SCc2ccccc2)nc1N1CCC(C(=O)c2ccccc2)CC1	55%	6%	> 10 µM
5.41	COc1ccc(-c2nc(SCCc3ccccc3)nc(N3CCOCC3)c2C#N)cc1	62%	9%	> 10 µM
5.28	CCCCCCSc1nc(-c2ccc(OC)cc2)c(C#N)c(N2CCOCC2)n1	69%	13%	> 10 µM
< 5.00	Cn1c(SCc2ccccc2)nc(-c2cccc(Cl)c2)c(C#N)c1=O	7%	–	–
5.31	COc1ccc(-c2nc(SCc3ccccc3)nc(N3CCC(C(N)=O)CC3)c2C#N)cc1	73%	12%	> 10 µM
< 5.00	N#Cc1c(OCc2ccccc2)nc(SCc2ccccc2)nc1-c1ccc(Cl)cc1	22%	–	–
< 5.00	CCn1c(SCc2ccccc2)nc(-c2ccc(OC)cc2)c(C#N)c1=O	12%	–	–

pIC50 [1]	Compound	inhibition at 10 µM [2]	inhibition at 48 h, 10 µM [3]	CC50 at 48 h [4]
< 5.00	COc1ccc(-c2nc(SCc3ccc(Br)cc3)nc(N3CCOCC3)c2C#N)cc1	36%	–	–
< 5.00	CCOc1nc(SCc2ccccc2)nc(-c2ccc(Cl)cc2)c1C#N	13%	–	–
< 5.00	CCn1c(SCc2ccccc2)nc(-c2ccc(Cl)cc2)c(C#N)c1=O	5%	–	–
5.21	N#Cc1c(-c2ccccc2)nc(Nc2ccc(Cl)cc2)nc1N1CCCCC1	70%	9%	> 10 µM
5.60	COc1ccc(-c2nc(SCc3ccccc3)nc(NCc3ccccc3)c2C#N)cc1	73%	5%	> 10 µM
5.19	N#Cc1c(-c2ccc(Cl)cc2)nc(SCc2ccccc2)nc1N1CCC(C(N)=O)CC1	57%	19%	> 10 µM
< 5.00	COc1ccc(-c2nc(SCc3ccccc3)nc(NCCc3ccccc3)c2C#N)cc1	11%	–	–
< 5.00	Cc1ccc(Nc2nc(-c3ccc(Cl)cc3)c(C#N)c(=O)[nH]2)cc1	20%	–	–
< 5.00	COc1ccc(-c2nc(SCc3ccccc3)nc(N3CCC(Cc4ccccc4)CC3)c2C#N)cc1	31%	–	–
< 5.00	N#Cc1c(-c2ccc(Cl)cc2)nc(Nc2ccc(Cl)cc2)nc1N1CCCCC1	15%	–	–
< 5.00	CCCOc1nc(Nc2ccc(Cl)cc2)nc(-c2ccccc2)c1C#N	44%	–	–
< 5.00	COc1nc(Nc2ccc(Cl)cc2)nc(-c2ccc(Cl)cc2)c1C#N	0%	–	–
< 5.00	Cc1ccc(Nc2nc(-c3ccccc3)c(C#N)c(=O)[nH]2)cc1	11%	–	–
< 5.00	N#Cc1c(-c2cccc(Cl)c2)nc(Nc2ccc(Cl)cc2)[nH]c1=O	14%	–	–
< 5.00	N#Cc1c(-c2ccc(Cl)cc2)nc(Nc2ccc(Cl)cc2)nc1N1CCOCC1	45%	–	–
< 5.00	N#Cc1c(-c2ccc(Cl)cc2)nc(SCc2ccccc2)n(Cc2ccccc2)c1=O	14%	–	–
5.64	CCCCSc1nc(-c2ccc(OC)cc2)c(C#N)c(N2CCOCC2)n1	67%	13%	> 10 µM
< 5.00	COc1nc(SCc2ccccc2)nc(-c2ccc(Cl)cc2)c1C#N	10%	–	–
< 5.00	N#Cc1c(-c2ccc(Cl)cc2)nc(Nc2cccc(F)c2)[nH]c1=O	0%	–	–
